Legend:
[1] = Antiproliferative activity against Hs683 cells after 72 hrs by MTT assay; format: functional, cell-based, Homo sapiens, Hs 683
How it was run: (§1)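 Cells cultured with each compound for three days; growth then read by the MTT colorimetric assay and reported as IC50 (µM).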

[2] = Antiproliferative activity against U373MG cells after 72 hrs by MTT assay; format: functional, cell-based, Homo sapiens, U-373MG ATCC; how it was run: as §1
HCT-15 = assay: Antiproliferative activity against HCT15 cells after 72 hrs by MTT assay; format: functional, cell-based, Homo sapiens; how it was run: as §1
LoVo = assay: Antiproliferative activity against LoVo cells after 72 hrs by MTT assay; format: functional, cell-based, Homo sapiens; how it was run: as §1
A549 = assay: Antiproliferative activity against A549 cells after 72 hrs by MTT assay; format: functional, cell-based, Homo sapiens; how it was run: as §1
MCF7 = assay: Antiproliferative activity against MCF7 cells after 72 hrs by MTT assay; format: functional, cell-based, Homo sapiens; conditions: Homo sapiens, MCF7, 72 h; how it was run: as §1
[3] = Toxicity in ip dosed B6D2F1 mouse; format: organism-based; conditions: in vivo
How it was run: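 Acute MTD was set by a single i.p. dose to groups of three healthy female B6D2F1 mice, at 2.5, 5, 10, 20, 40, 80 and 160 mg/kg. The MTD is the dose just below the lowest dose that killed at least one mouse.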

L1210 [4] = assay: Antitumor activity in L1210 cells xenografted B6D2F1 mouse at 40 mg/kg, ip relative to control; format: functional; conditions: route intraperitoneal
How it was run: (§2)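 Mice grafted with L1210 leukaemia cells on day 0, then dosed i.p. four times weekly on days 1-4 and 8-11. Five mice per group. Outcome is %T/C, the median survival of treated over control. Kruskal-Wallis test followed by Dunn comparisons against control.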

L1210 [5] = assay: Antitumor activity in L1210 cells xenografted B6D2F1 mouse at 20 mg/kg, ip relative to control; format: functional; conditions: route intraperitoneal; how it was run: as §2
L1210 [6] = assay: Antitumor activity in L1210 cells xenografted B6D2F1 mouse at 80 mg/kg, ip relative to control; format: functional; conditions: route intraperitoneal; how it was run: as §2

Row | Compound | IC50 ([1]; Homo sapiens, Hs 683, 72 h) | IC50 ([2]; Homo sapiens, U373 MG, 72 h) | IC50 (HCT-15; Homo sapiens, HCT-15, 72 h) | IC50 (LoVo; Homo sapiens, LoVo, 72 h) | IC50 (A549; Homo sapiens, A549, 72 h) | IC50 (MCF7) | MTD [3] | Activity (L1210 [4]) | Activity (L1210 [5]) | Activity (L1210 [6]) | IC50 ([1]; hs 683) | IC50 ([2]; u-373mg atcc) | IC50 (HCT-15; hct-15) | IC50 (LoVo; lovo) | IC50 (A549; a549)
1 | CN(C)CCN1C(=O)c2cccc3cc(NC(=O)C(F)(F)F)cc(c23)C1=O | 8.7 µM | 8.1 µM | > 10 µM | 4.5 µM | 9.5 µM | 9.6 µM | 40 mg/kg | 124% |  |  |  |  |  |  | 
2 | CN(C)CCN1C(=O)c2cccc3cc([N+](=O)[O-])cc(c23)C1=O [MITONAFIDE] | 3.7 µM | 1.3 µM | 2.6 µM | 0.4 µM | 2.4 µM |  | 40 mg/kg |  | 193% |  |  |  |  |  | 
3 | CCOC(=O)NC(=O)Nc1cc2c3c(cccc3c1)C(=O)N(CCN(C)C)C2=O | 3.6 µM | 4.1 µM | 4.4 µM | 7.7 µM | 4.9 µM | 6.3 µM | 80 mg/kg | 207% |  |  |  |  |  |  | 
4 | CN(C)CCN1C(=O)c2cccc3cc(NC(=O)NC(=O)c4ccccc4)cc(c23)C1=O | 3 µM | 3.4 µM | 3.4 µM | 2.1 µM | 2 µM | 3.6 µM | 40 mg/kg | 140% |  |  |  |  |  |  | 
5 | CN(C)CCN1C(=O)c2cccc3cc(NCc4ccccc4O[C@H]4O[C@H](CO)[C@@H](O)[C@H](O)[C@H]4O)cc(c23)C1=O.Cl | > 10 µM | > 10 µM | > 10 µM | > 10 µM | > 10 µM | > 10 µM | > 80 mg/kg | 129% |  |  |  |  |  |  | 
6 | CN(C)CCN1C(=O)c2cccc3cc(NCc4cc5c(cc4[N+](=O)[O-])OCO5)cc(c23)C1=O.Cl | 7.6 µM | > 10 µM | 8 µM | 5 µM | > 10 µM | > 10 µM | > 80 mg/kg |  |  | 150% |  |  |  |  | 
7 | COc1cc(/C=N\c2cc3c4c(cccc4c2)C(=O)N(CCN(C)C)C3=O)cc(OC)c1OC | > 10 µM | 6.4 µM | > 10 µM | 5 µM | 6.7 µM | > 10 µM | > 80 mg/kg |  |  | 107% |  |  |  |  | 
8 | CN(C)CCN1C(=O)c2cccc3cc(NC(=O)Nc4ccc(Cl)cc4)cc(c23)C1=O | 2.8 µM | 3.6 µM | 3.1 µM | 2 µM | 1.9 µM | 2.4 µM | 80 mg/kg |  |  | 161% |  |  |  |  | 
9 | CN(C)CCN1C(=O)c2cccc3cc(NCc4ccc5c(c4)OCO5)cc(c23)C1=O.Cl |  |  | 4.5 µM | 3.7 µM | > 10 µM | > 10 µM | > 80 mg/kg |  |  | 207% | 4.5 µM | 4 µM |  |  | 
10 | CN(C)CCN1C(=O)c2cccc3cc(NCc4ccc5c(c4)OCO5)cc(c23)C1=O |  |  |  |  |  |  | > 80 mg/kg | 140% |  |  | 9.8 µM | > 10 µM | 8.2 µM | 4.8 µM | 8.5 µM
11 | CN(C)CCN1C(=O)c2cccc3cc(NC(=S)Nc4ccc(Cl)cc4)cc(c23)C1=O | > 10 µM | > 10 µM | > 10 µM | 8.7 µM | > 10 µM | > 10 µM | > 80 mg/kg |  |  | 164% |  |  |  |  | 
12 | COc1cc(/C=N\c2cc3c4c(cccc4c2)C(=O)N(CCN(C)C)C3=O)ccc1O | > 10 µM | > 10 µM | > 10 µM | > 10 µM | > 10 µM | > 10 µM | > 80 mg/kg |  |  | 164% |  |  |  |  | 
13 | COC(=O)Nc1cc2c3c(cccc3c1)C(=O)N(CCN(C)C)C2=O | 3.3 µM | 4.2 µM | 7.2 µM | 4.1 µM | 5.9 µM | > 10 µM | 40 mg/kg | 133% |  |  |  |  |  |  | 
14 | CN(C)CCN1C(=O)c2cccc3cc(/N=C\c4cc(O)ccc4O)cc(c23)C1=O.Cl |  | 4.7 µM |  |  |  | 6.3 µM | 40 mg/kg | 210% |  |  | 4.9 µM |  | 4.3 µM | 3.7 µM | 3.9 µM

Source: ChEMBL document CHEMBL1148725, “2,2,2-Trichloro-N-({2-[2-(dimethylamino)ethyl]-1,3-dioxo-2,3-dihydro-1H-benzo[de]isoquinolin- 5-yl}carbamoyl)acetamide (UNBS3157), a novel nonhematotoxic naphthalimide derivative with potent antitumor activity” (J Med Chem, 2007)
